Data as given in ChEMBL document CHEMBL2163250, “Carbonylhydrazide-based molecular tongs inhibit wild-type and mutated HIV-1 protease dimerization” (J Med Chem, 2012).
≈ marks a conversion by molar mass, not a printed value. Blank lines part the entries; values can stand above or below the molecule they belong to. Calls of active or inactive are those of the source. The calls are words filed in the database; no cut-off is given here.

Key:
[1] = biological target: Protease (Human immunodeficiency virus 1) (UniProt Q9YQ12); assay: Inhibition of HIV1 protease dimerization expressed in Escherichia coli Rosetta(DE3) at 5 uM by 1-Anilino-8-naphthalene sulfonate-based fluorescent probe binding assay
Sequence of Protease (Human immunodeficiency virus 1) (Q9YQ12 as listed by the source): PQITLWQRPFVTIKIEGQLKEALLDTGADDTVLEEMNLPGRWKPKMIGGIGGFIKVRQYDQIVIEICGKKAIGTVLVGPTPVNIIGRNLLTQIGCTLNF
Summary of the method: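 Recombinant PR (350 nM) in 100 mM sodium acetate, 1 M NaCl, 1 mM EDTA, pH 4.7, incubated at 25 °C with or without 5 μM inhibitor. ANS was then added at final 10–60 μM, with final DMSO 0.2% (v/v). Excitation 370 nm, emission 470 nm. Fluorescence was corrected for ANS plus inhibitor without enzyme, and each measurement was averaged over five reads.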

[2] = Inhibition of HIV1 protease ANAM-11 mutant dimerization expressed in Escherichia coli Rosetta(DE3) using DABCYL-gamma-abu-Ser-Gln-Asn-Tyr-Pro-Ile-Val-Gln-EDANS as substrate by Zhang-Poorman kinetic analysis; parameters: species or system Human immunodeficiency virus 1
Summary of the method: (§1)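 Recombinant protease produced in E. coli Rosetta (DE3)pLysS from a pET-9 vector. Fluorimetric assay (ex 340, em 490 nm) run in 100 mM sodium acetate, 1 mM EDTA, 1 M NaCl, pH 4.7, at 30 °C with 3% (v/v) final DMSO. Substrate held at 5.2 μM, at least six enzyme concentrations (5.33−18.6 nM), inhibitor 0.5−28 μM. Kid derived from Zhang−Poorman analysis. At least triplicate.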

[3] = Half life of the compound in RPMI medium in presence of 20% fetal calf serum; assay type: physicochemical; details: cattle, RPMI medium with 20% fetal calf serum
Summary of the method: (§2)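 Inhibitor incubated at 37 °C in RPMI culture medium with 20% fetal calf serum for up to 2 days. Incubations stopped with ethanol, cooled to 4 °C and centrifuged, and the supernatant analysed by HPLC. Half-life came from least-squares linear regression of a semilog plot of remaining inhibitor versus incubation time.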

Renin (Homo sapiens) = biological target: T1, Renin (Homo sapiens) (UniProt P00797); assay: Inhibition of recombinant renin using Arg-Glu(EDANS)-Ile-His-Pro-Phe-His-Leu-Val-Ile-His-Thr-Lys-(DABCYL)-Arg as substrate at 10 uM by fluorimetric analysis
T1 sequence (whole entry): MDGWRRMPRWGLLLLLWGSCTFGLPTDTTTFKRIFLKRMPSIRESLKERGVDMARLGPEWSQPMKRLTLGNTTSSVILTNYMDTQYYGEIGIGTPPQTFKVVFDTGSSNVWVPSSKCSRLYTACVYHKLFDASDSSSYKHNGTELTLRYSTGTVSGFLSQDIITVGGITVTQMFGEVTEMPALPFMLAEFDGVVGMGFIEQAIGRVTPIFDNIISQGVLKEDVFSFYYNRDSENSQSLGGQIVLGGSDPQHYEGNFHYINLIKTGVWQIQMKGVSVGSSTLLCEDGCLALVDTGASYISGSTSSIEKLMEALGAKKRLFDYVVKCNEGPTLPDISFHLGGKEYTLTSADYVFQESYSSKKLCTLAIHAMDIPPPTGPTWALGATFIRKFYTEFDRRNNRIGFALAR
Summary of the method: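 Renin activity read fluorometrically with the EDANS/DABCYL substrate (Km 3.3 μM) at 5 μM in 50 mM Tris–HCl, 100 mM NaCl, 1 mM EDTA, pH 8.0. Excitation 340 nm, emission 500 nm. Compounds were tested at 10 μM.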

Protease = Protease (Human immunodeficiency virus 1, UniProt Q9YQ12); assay: Inhibition of HIV1 protease dimerization expressed in Escherichia coli Rosetta(DE3) using DABCYL-gamma-abu-Ser-Gln-Asn-Tyr-Pro-Ile-Val-Gln-EDANS as substrate by Zhang-Poorman kinetic analysis
Sequence of Protease (Q9YQ12 whole entry): as the sequence (Q9YQ12 as listed by the source) above
Summary of the method: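 Recombinant PR expressed in E. coli Rosetta (DE3)pLysS from a pET-9 vector. Fluorogenic substrate at 5.2 μM (ex 340, em 490 nm) in 100 mM sodium acetate, 1 mM EDTA, 1 M NaCl, pH 4.7, 30 °C, final DMSO 3% (v/v). At least six enzyme concentrations (5.33–18.6 nM) and inhibitor 0.5–28 μM. Kid from Zhang–Poorman analysis, at least triplicate.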

Sus scrofa = organism: Sus scrofa; assay: Inhibition of […] using Abz-Thr-Ile-Nle-(p-NO2-Phe)-Gln-Arg-NH2 as substrate at 10 uM by fluorimetric analysis
Summary of the method: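 Pepsin from porcine gastric mucosa assayed fluorometrically in 10 mM NaHCOO, pH 3.5, with 20 μM Abz-Thr-Ile-Nle-(p-NO₂-Phe)-Gln-Arg-NH₂ substrate (Km 13.3 μM). Excitation 337 nm, emission 410 nm. Compounds were tested at 10 μM.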

[4] = Inhibition of HIV1 protease MDR-HM mutant dimerization expressed in Escherichia coli Rosetta(DE3) using DABCYL-gamma-abu-Ser-Gln-Asn-Tyr-Pro-Ile-Val-Gln-EDANS as substrate by Zhang-Poorman kinetic analysis; parameters: species or system Human immunodeficiency virus 1; summary of the method: as §1
[5] = biological target: Protease (Human immunodeficiency virus 1) (UniProt Q9YQ12); assay: Inhibition of HIV1 protease dimerization expressed in Escherichia coli Rosetta(DE3) using DABCYL-gamma-abu-Ser-Gln-Asn-Tyr-Pro-Ile-Val-Gln-EDANS as substrate at 28 uM by fluorimetric assay
[6] = Solubility of the compound; assay type: physicochemical
[7] = Chemical stability in RPMI medium up to 48 hrs in presence of 20% fetal calf serum; assay type: physicochemical; details: cattle; summary of the method: as §2

Compound: CC(C)(C)NC(=O)[C@@H]1C[C@@H]2CCCC[C@@H]2CN1C[C@@H](O)[C@H](Cc1ccccc1)NC(=O)[C@H](CC(N)=O)NC(=O)c1ccc2ccccc2n1
- inhibition [1]: inactive

Compound: COC(=O)[C@@H](NC(=O)[C@H](CC(C)C)NC(=O)[C@@H](NC(=O)CCCOc1ccc2ccc(OCCCC(=O)NNC(=O)NNC(=O)N[C@H](C(N)=O)C(C)C)cc2c1)C(C)C)C(C)C
- Ki [2]: 170 nM
- half-life [3]: 24 h
- inhibition (Renin (Homo sapiens)): inactive
- Ki (Protease): 150 nM
- inhibition [1]: Active
- inhibition (Sus scrofa): inactive
- Ki [4]: 270 nM

Compound: CC(=O)N[C@H](C(=O)N[C@H](C(=O)N[C@@H](CC(C)C)[C@@H](O)CC(=O)N[C@@H](C)C(=O)N[C@@H](CC(C)C)[C@@H](O)CC(=O)O)C(C)C)C(C)C
- inhibition [1]: inactive

Compound: CC(C)CN(C[C@@H](O)[C@H](Cc1ccccc1)NC(=O)O[C@H]1CCOC1)S(=O)(=O)c1ccc(N)cc1
- inhibition [1]: inactive

Compound: COC(=O)[C@@H](NC(=O)[C@H](CC(C)C)NC(=O)[C@@H](NC(=O)CCCOc1ccc2ccc(OCCCC(=O)N[C@H](C(=O)NNC(=O)[C@@H](NC(=O)OC(C)(C)C)C(C)C)C(C)C)cc2c1)C(C)C)C(C)C
- Ki [2]: 100 nM
- half-life [3]: 24 h
- inhibition (Renin (Homo sapiens)): inactive
- Ki (Protease): 90 nM
- inhibition [1]: Active
- inhibition (Sus scrofa): inactive
- Ki [4]: 160 nM

Compound: CC(C)[C@H](NC(=O)NNC(=O)NNC(=O)CCCOc1ccc2ccc(OCCCC(=O)NNC(=O)NNC(=O)N[C@H](C(N)=O)C(C)C)cc2c1)C(N)=O
- Ki [2]: 800 nM
- solubility [6]: 300 µg/mL (≈ 394 µM)
- inhibition (Renin (Homo sapiens)): inactive
- Ki (Protease): 700 nM
- inhibition (Sus scrofa): inactive
- Ki [4]: 1600 nM
- Stability [7]: Stable

Compound: CC(C)[C@H](NC(=O)CCCOc1ccc2ccc(OCCCC(=O)N[C@H](C(=O)NNC(=O)[C@@H](NC(=O)OC(C)(C)C)C(C)C)C(C)C)cc2c1)C(=O)NNC(=O)[C@@H](NC(=O)OC(C)(C)C)C(C)C
- Ki [2]: 80 nM
- inhibition (Renin (Homo sapiens)): inactive
- Ki (Protease): 50 nM
- inhibition [1]: Active
- inhibition (Sus scrofa): inactive
- Ki [4]: 160 nM
- Stability [7]: Stable

Other lines, results leading:

- inhibition [5]: 0%
Compound: COC(=O)CCNC(=O)NNC(=O)NNC(=O)CCCOc1ccc2ccc(OCCCC(=O)NNC(=O)NNC(=O)NCCC(=O)OC)cc2c1

- Ki (Protease): 560 nM
- inhibition [1]: Active
Compound: COC(=O)[C@@H](NC(=O)[C@H](CC(C)C)NC(=O)[C@@H](NC(=O)CCCOc1ccc2ccc(OCCCC(=O)N[C@H](C(=O)N[C@@H](CC(C)C)C(=O)N[C@H](C(=O)OC)C(C)C)C(C)C)cc2c1)C(C)C)C(C)C

- inhibition [5]: 21%
Compound: CC(=O)NNC(=O)NNC(=O)[C@@H](NC(=O)CCCOc1ccc2ccc(OCCCC(=O)N[C@H](C(=O)NNC(=O)NNC(C)=O)C(C)C)cc2c1)C(C)C

- inhibition [5]: 13%
Compound: CNC(=O)NNC(=O)NNC(=O)CCCOc1ccc2ccc(OCCCC(=O)NNC(=O)NNC(=O)NC)cc2c1

- inhibition [5]: 0%
Compound: CC(=O)NNC(=O)NNC(=O)[C@H](CCCCNC(=O)CCCOc1ccc2ccc(OCCCC(=O)NCCCC[C@H](NC(=O)OC(C)(C)C)C(=O)NNC(=O)NNC(C)=O)cc2c1)NC(=O)OC(C)(C)C

- inhibition [5]: 0%
Compound: CC(=O)NNC(=O)NNC(=O)CCNC(=O)CCCOc1ccc2ccc(OCCCC(=O)NCCC(=O)NNC(=O)NNC(C)=O)cc2c1

- inhibition [5]: 0%
Compound: CC(C)[C@H](NC(=O)CCCOc1ccc2ccc(OCCCC(=O)O)cc2c1)C(=O)NNC(=O)[C@@H](NC(=O)OC(C)(C)C)C(C)C
